Laboratory results from publication PMC9051925 (RSC Advances, 2020).

What was measured:
[1] = DPPH˙ radical scavenging assay; conditions: read-out: DPPH˙ scavenging activity (EC50); 37 °C 30 min, OD 540 nm; mean ± SD
Summary of the method: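 Assay mixtures were 50 μL DPPH˙ working solution in ethanol plus 50 μL test compound in DMSO (sample solutions 0.02–20 mM). Ethanol replaced DPPH˙ in sample-control and blank wells. Mixtures were incubated at 37 °C for 30 min and read at OD 540 nm, in triplicate. Scavenging rate was calculated by formula. EC50 was derived by nonlinear regression from three independent experiments.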

[2] = system: L02 cells; assay: MTT assay for H2O2-treated L02 cells; assay type: cell-based; conditions: Homo sapiens, L02, read-out: L02 cell viability after H2O2
Summary of the method: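 Cells were grown in RPMI-1640 with 10% FBS at 37 °C, 5% CO2. PC12 cells were seeded at 5 × 10^5 cells per mL and incubated 16 h; L02 cells at 1 × 10^5 cells per mL, 24 h. Test compound (final 10 μM, from 20 mM DMSO stock) or DMSO was added for 0.5 h. Then 10 μL H2O2 (1 mM in medium) or medium was added for 2 h, followed by MTT for 4 h.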

EC50 [1]	Structure (SMILES)	viability at 10 µM [2]
50 ± 10 µM	O=C(O)c1cc(O)c(O)c(O)c1 [GA, gallic acid]	37.8%
230 ± 90 µM	O=C1O[C@H]([C@@H](O)CO)C(O)=C1O [VC, vitamin C]	–
